Source: ChEMBL document CHEMBL4130437, “Bioassay-Guided Isolation of Antibacterial Metabolites from Emericella sp. TJ29” (J Nat Prod, 2017)
≈ marks a conversion by molar mass, not a printed value. Calls of active or inactive are those of the source. No cut-off for these calls is given here.

Key:
Enterococcus faecalis = experiment: Antibacterial activity against Enterococcus faecalis ATCC 29212 after 16 hrs by broth microdilution method; type: functional; conditions: ATCC 29212, 16 h
Procedure, shortened: (§1)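 Broth microdilution MIC with the inoculum standardized to about 5 × 10^5 CFU/mL. Plates were incubated 16 h at 37 °C. MIC was taken as the lowest concentration with no visible bacterial growth. Each experiment was run three times.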

Pseudomonas aeruginosa = experiment: Antibacterial activity against Pseudomonas aeruginosa ATCC 15442 after 16 hrs by broth microdilution method; type: functional; conditions: ATCC 15442, 16 h; procedure, shortened: as §1
Escherichia coli [1] = experiment: Antibacterial activity against ESBL-producing Escherichia coli ATCC 35218 after 16 hrs by broth microdilution method; type: functional; conditions: ATCC 35218, 16 h; procedure, shortened: as §1
Staphylococcus aureus = experiment: Antibacterial activity against methicillin-resistant Staphylococcus aureus ATCC 43300 after 16 hrs by broth microdilution method; type: functional; conditions: ATCC 43300, 16 h
Klebsiella pneumoniae = experiment: Antibacterial activity against Klebsiella pneumoniae ATCC 700603 after 16 hrs by broth microdilution method; type: functional; conditions: Klebsiella pneumoniae, 700603, 16 h; procedure, shortened: as §1
Escherichia coli [2] = experiment: Bactericidal activity against ESBL-producing Escherichia coli ATCC 35218 after 2 to 24 hrs by time kill assay; type: functional, organism-based
Procedure, shortened: (§2)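 Overnight MHB culture was diluted into fresh MHB at 5 × 10^5 CFU/mL. Tubes got varied compound concentrations, with untreated inoculated medium as control, and were shaken at 37 °C. At 2, 4, 6, 8, 12 and 24 h, samples were serially diluted, plated on tryptic soy agar and incubated overnight at 37 °C, then colonies were counted. Done at least three times, mean/SD.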

BEAS-2B = experiment: Cytotoxicity against human BEAS2B cells assessed as reduction in cell viability at 0.064 to 40 uM after 48 hrs by MTS assay; type: cell-based
Procedure, shortened: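 BEAS-2B cells grown in RPMI-1640 or DMEM with 10% FBS at 37 °C under 5% CO2. Seeded at 1 × 10^5 cells/mL and left to adhere 12 h. Exposed to compound at various concentrations in triplicate for 48 h, with cisplatin and paclitaxel as positive controls. MTS was added for 4 h, then cells were lysed in SDS/DMF and OD read at 490 nm. IC50 by Reed–Muench.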

Escherichia coli [3] = experiment: Bacteriostatic activity against ESBL-producing Escherichia coli ATCC 35218 after 2 to 24 hrs by time kill assay; type: functional, organism-based; procedure, shortened: as §2

| SMILES | MIC (Enterococcus faecalis) | MIC (Pseudomonas aeruginosa) | MIC (Escherichia coli [1]) | MIC (Staphylococcus aureus) | MIC (Klebsiella pneumoniae) | Activity (Escherichia coli [2]) | Activity (BEAS-2B) | Activity (Escherichia coli [3]) |
| --- | --- | --- | --- | --- | --- | --- | --- | --- |
| O=C(N[C@H](CO)[C@H](O)c1ccc([N+](=O)[O-])cc1)C(Cl)Cl [CHLORAMPHENICOL] | 16 µg/mL (≈ 49.5 µM) |  |  |  |  |  |  |  |
| CCC[C@H](O)[C@H](O)C[C@H]1OCc2cccc(OC)c21 | 32 µg/mL (≈ 120 µM) | 32 µg/mL (≈ 120 µM) | 8 µg/mL (≈ 30 µM) | > 128 µg/mL | > 128 µg/mL |  |  |  |
| CCC[C@H](O)[C@H](O)C[C@H]1OCc2c(OC)cccc21 | 32 µg/mL (≈ 120 µM) | 4 µg/mL (≈ 15 µM) | 4 µg/mL (≈ 15 µM) | 32 µg/mL (≈ 120 µM) | 16 µg/mL (≈ 60.1 µM) | Active | Non-Toxic |  |
| CO/N=C(\C(=O)N[C@@H]1C(=O)N2C(C(=O)O)=C(CSc3nc(=O)c(O)nn3C)CS[C@H]12)c1csc(N)n1 [CEFTRIAXONE] |  | 1 µg/mL (≈ 1.8 µM) |  |  | 1 µg/mL (≈ 1.8 µM) |  |  |  |
| CC1(C)C(=O)C=C[C@@]2(C)[C@H]1CC[C@@]13C[C@@]4(C)C=C5C(=O)OC[C@]51[C@@]1(CO1)[C@@H](C4=O)[C@@H]23 | > 128 µg/mL | 64 µg/mL (≈ 157 µM) | 32 µg/mL (≈ 78.3 µM) | > 128 µg/mL | > 128 µg/mL |  |  |  |
| C=C1[C@H]2C(=O)[C@@]3(C)C[C@]4(CC[C@H]5C(C)(C)C(=O)C=C[C@]5(C)[C@H]24)[C@@]12COC(=O)[C@@H]2[C@H]3O | 32 µg/mL (≈ 78 µM) | 8 µg/mL (≈ 19.5 µM) | 2 µg/mL (≈ 4.87 µM) | 32 µg/mL (≈ 78 µM) | 32 µg/mL (≈ 78 µM) |  | Non-Toxic | Active |
| COc1cccc(/C=C/[C@@H](O)[C@@H](O)[C@H]2O[C@@H]2C)c1CO | > 128 µg/mL | 32 µg/mL (≈ 114 µM) | 32 µg/mL (≈ 114 µM) | 64 µg/mL (≈ 228 µM) | > 128 µg/mL |  |  |  |
| COc1cccc2c1CO[C@@H]2C[C@@H](O)[C@@H](O)[C@H]1O[C@@H]1C | > 128 µg/mL | > 128 µg/mL | > 128 µg/mL | > 128 µg/mL | > 128 µg/mL |  |  |  |
| C=C1[C@H]2C(=O)[C@]3(C)C=C4C(=O)OC[C@]14[C@@]1(CC[C@H]4C(C)(C)C(=O)C=C[C@]4(C)[C@H]21)C3 | > 128 µg/mL | 32 µg/mL (≈ 81.5 µM) | 32 µg/mL (≈ 81.5 µM) | 64 µg/mL (≈ 163 µM) | 64 µg/mL (≈ 163 µM) |  |  |  |
| NCC[C@H](O)C(=O)N[C@@H]1C[C@H](N)[C@@H](O[C@H]2O[C@H](CN)[C@@H](O)[C@H](O)[C@H]2O)[C@H](O)[C@H]1O[C@H]1O[C@H](CO)[C@@H](O)[C@H](N)[C@H]1O [AMIKACIN] |  |  | 2 µg/mL (≈ 3.42 µM) |  |  |  |  |  |
| C=C1[C@H]2C(=O)[C@]3(C)C=C4C(=O)OC[C@]14[C@@]1(CC[C@H]4C(C)(C)C(=O)C=C[C@]4(C)[C@]21O)C3 | > 128 µg/mL | > 128 µg/mL | 64 µg/mL (≈ 157 µM) | > 128 µg/mL | > 128 µg/mL |  |  |  |
